Values belong to the compound of their own block, whether it stands above or below them. The source made the active and inactive calls. No cut-off for these calls is given here.
Experiments:
[1] = species on record: Homo sapiens; assay: Inhibition of TNFalpha-stimulated NF-kappaB (unknown origin) activation expressed in HEK293 cells at 20 ug/ml incubated for 6 hrs with TNFalpha followed by incubation in dark for 30 mins by luciferase reporter gene assay relative to control; type: cell-based
How it was run: (§1)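 HEK293 cells stably carrying NF-κB-responsive luciferase reporter (selected with 1 mg/mL G418) seeded, after 24 h stimulated with TNF-α 0.2 μg/mL, then exposed to compounds for 6 h; lysate incubated with luciferase substrate 30 min in dark, luminescence read. Screening at 20 µg/mL as percent inhibition; IC50 from nine concentrations, 0.78-20 μM. PS-341 reference.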

[2] = Inhibition of TNFalpha-stimulated NF-kappaB (unknown origin) activation expressed in HEK293 cells incubated for 6 hrs with TNFalpha followed by incubation in dark for 30 mins by luciferase reporter gene assay; type: cell-based; settings: Homo sapiens; how it was run: as §1
[3] = system: MCF7; assay: Antiproliferative activity against human MCF7 cells after 48 hrs by MTT assay; type: functional, cell-based; settings: MCF7, 48 h
How it was run: (§2)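 Tumour cell lines MCF-7, A549, H157, HepG2 and HL-60 were tested by MTT method; doxorubicin served as positive control.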

[4] = Cytotoxicity against HEK293 cells assessed as cell viability at 20 ug/ml relative to control; type: cell-based; settings: human, read-out: Activity
How it was run: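 HEK293/NF-κB reporter cells exposed to compounds at 20 µg/mL; cytotoxicity assessed.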

[5] = system: A549; assay: Antiproliferative activity against human A549 cells after 48 hrs by MTT assay; type: functional, cell-based; settings: A549, 48 h; how it was run: as §2
[6] = system: NCI-H157; assay: Antiproliferative activity against human NCI-H157 cells after 48 hrs by MTT assay; type: functional, cell-based; settings: NCI-H157, 48 h; how it was run: as §2
[7] = system: HepG2; assay: Antiproliferative activity against human HepG2 cells after 48 hrs by MTT assay; type: functional, cell-based; settings: HepG2, 48 h; how it was run: as §2
[8] = system: HL-60; assay: Antiproliferative activity against human HL60 cells after 48 hrs by MTT assay; type: functional, cell-based; settings: HL-60, 48 h; how it was run: as §2
[9] = species on record: Homo sapiens; assay: Inhibition of TNFalpha-stimulated NF-kappaB (unknown origin) activation assessed as IkappaBalpha degradation at 10 uM after 4 hrs by Western blot analysis

SMILES: COc1cc(/C=C(\C#N)C(=O)NCCNC(=O)O[C@H]2CC[C@@]3(C)C(=CC[C@H]4[C@@H]5CC[C@H](C(C)=O)[C@@]5(C)CC[C@@H]43)C2)cc(OC)c1O
inhibition [1]: 5%

IC50 [2]: 10.3 µM | IC50 [3]: > 50 µM | IC50 [5]: > 50 µM | IC50 [6]: > 50 µM | IC50 [7]: > 50 µM | IC50 [8]: 10.1 µM | inhibition [9]: Active
SMILES: CC(=O)[C@H]1CC[C@H]2[C@@H]3CC=C4C[C@@H](OC(=O)NCCNC(=O)/C(C#N)=C/c5ccc([N+](=O)[O-])cc5)CC[C@]4(C)[C@H]3CC[C@]12C
inhibition [1]: 78.3% | viability at 20 ug/ml [4]: 74.5%

IC50 [2]: 12.2 µM | IC50 [3]: > 50 µM | IC50 [5]: > 50 µM | IC50 [6]: > 50 µM | IC50 [7]: > 50 µM | IC50 [8]: > 50 µM
SMILES: CC(=O)[C@H]1CC[C@H]2[C@@H]3CC=C4C[C@@H](OC(=O)NCCNC(=O)OC(C)(C)C)CC[C@]4(C)[C@H]3CC[C@]12C
inhibition [1]: 76.6% | viability at 20 ug/ml [4]: 85.5%

IC50 [3]: 4.4 µM | IC50 [5]: 11 µM | IC50 [6]: 0.61 µM | IC50 [8]: 0.91 µM
SMILES: COc1cccc2c1C(=O)c1c(O)c3c(c(O)c1C2=O)C[C@@](O)(C(=O)CO)C[C@@H]3O[C@H]1C[C@H](N)[C@H](O)[C@H](C)O1 [DOXORUBICIN]

SMILES: COc1ccc(/C=C(\C#N)C(=O)NCCNC(=O)O[C@H]2CC[C@@]3(C)C(=CC[C@H]4[C@@H]5CC[C@H](C(C)=O)[C@@]5(C)CC[C@@H]43)C2)cc1O
inhibition [1]: 14.5%

IC50 [2]: 0.03 µM
SMILES: CC(C)C[C@H](NC(=O)[C@H](Cc1ccccc1)NC(=O)c1cnccn1)B(O)O [BORTEZOMIB]

SMILES: CC(=O)[C@H]1CC[C@H]2[C@@H]3CC=C4C[C@@H](OC(=O)NCCNC(=O)/C(C#N)=C/c5ccc(Cl)cc5)CC[C@]4(C)[C@H]3CC[C@]12C
inhibition [1]: 18.8%

IC50 [2]: 3.3 µM | IC50 [3]: 8.8 µM | IC50 [5]: 30.9 µM | IC50 [6]: 21.3 µM | IC50 [7]: > 50 µM | IC50 [8]: 15.6 µM
SMILES: CC(=O)[C@H]1CC[C@H]2[C@@H]3CC=C4C[C@@H](OC(=O)NCCNC(=O)/C(C#N)=C/c5cccc(C#N)c5)CC[C@]4(C)[C@H]3CC[C@]12C
inhibition [1]: 81.4% | viability at 20 ug/ml [4]: 59.6%

IC50 [2]: 7.5 µM | IC50 [3]: > 50 µM | IC50 [5]: > 50 µM | IC50 [6]: 24.5 µM | IC50 [7]: > 50 µM | IC50 [8]: > 100 µM
SMILES: CC(=O)[C@H]1CC[C@H]2[C@@H]3CC=C4C[C@@H](OC(=O)NCCNC(=O)/C(C#N)=C/c5ccc(C#N)cc5)CC[C@]4(C)[C@H]3CC[C@]12C
inhibition [1]: 64.4% | viability at 20 ug/ml [4]: 64.4%

SMILES: CCN(CC)c1ccc(/C=C(\C#N)C(=O)NCCNC(=O)O[C@H]2CC[C@@]3(C)C(=CC[C@H]4[C@@H]5CC[C@H](C(C)=O)[C@@]5(C)CC[C@@H]43)C2)cc1
inhibition [1]: 0.5%

SMILES: COc1ccc(/C=C(\C#N)C(=O)NCCNC(=O)O[C@H]2CC[C@@]3(C)C(=CC[C@H]4[C@@H]5CC[C@H](C(C)=O)[C@@]5(C)CC[C@@H]43)C2)cc1OC
inhibition [1]: 5.8%

SMILES: CC(=O)[C@H]1CC[C@H]2[C@@H]3CC=C4C[C@@H](OC(=O)NCCNC(=O)/C(C#N)=C/c5cccc(Br)c5)CC[C@]4(C)[C@H]3CC[C@]12C
inhibition [1]: 30.9%

SMILES: COc1cccc(/C=C(\C#N)C(=O)NCCNC(=O)O[C@H]2CC[C@@]3(C)C(=CC[C@H]4[C@@H]5CC[C@H](C(C)=O)[C@@]5(C)CC[C@@H]43)C2)c1
inhibition [1]: 22.2%

SMILES: CC(=O)[C@H]1CC[C@H]2[C@@H]3CC=C4C[C@@H](OC(=O)NCCNC(=O)/C(C#N)=C/c5cccc(Cl)c5)CC[C@]4(C)[C@H]3CC[C@]12C
inhibition [1]: 46.4%

IC50 [2]: 2.5 µM | IC50 [3]: 6.5 µM | IC50 [5]: 36.2 µM | IC50 [6]: 30.6 µM | IC50 [7]: > 50 µM | IC50 [8]: 11.2 µM
SMILES: CC(=O)[C@H]1CC[C@H]2[C@@H]3CC=C4C[C@@H](OC(=O)NCCNC(=O)/C(C#N)=C/c5cccc([N+](=O)[O-])c5)CC[C@]4(C)[C@H]3CC[C@]12C
inhibition [1]: 83.9% | viability at 20 ug/ml [4]: 54.7%

SMILES: CC(=O)[C@H]1CC[C@H]2[C@@H]3CC=C4C[C@@H](OC(=O)NCCNC(=O)/C(C#N)=C/c5ccc(Br)cc5)CC[C@]4(C)[C@H]3CC[C@]12C
inhibition [1]: 15.9%

SMILES: COc1ccc(/C=C(\C#N)C(=O)NCCNC(=O)O[C@H]2CC[C@@]3(C)C(=CC[C@H]4[C@@H]5CC[C@H](C(C)=O)[C@@]5(C)CC[C@@H]43)C2)cc1
inhibition [1]: 22.3%

SMILES: CC(=O)[C@H]1CC[C@H]2[C@@H]3CC=C4C[C@@H](OC(=O)NCCNC(=O)/C(C#N)=C/c5ccc6c(c5)OCCO6)CC[C@]4(C)[C@H]3CC[C@]12C
inhibition [1]: 4.2%

SMILES: COc1ccccc1/C=C(\C#N)C(=O)NCCNC(=O)O[C@H]1CC[C@@]2(C)C(=CC[C@H]3[C@@H]4CC[C@H](C(C)=O)[C@@]4(C)CC[C@@H]32)C1
inhibition [1]: 17.8%

SMILES: COc1cc(/C=C(\C#N)C(=O)NCCNC(=O)O[C@H]2CC[C@@]3(C)C(=CC[C@H]4[C@@H]5CC[C@H](C(C)=O)[C@@]5(C)CC[C@@H]43)C2)cc(O)c1OC
inhibition [1]: 22.6%

IC50 [2]: 7.1 µM | IC50 [3]: 6.1 µM | IC50 [5]: > 50 µM | IC50 [6]: 17.9 µM | IC50 [7]: > 50 µM | IC50 [8]: 45.6 µM
SMILES: CC(=O)[C@H]1CC[C@H]2[C@@H]3CC=C4C[C@@H](OC(=O)NCCNC(=O)/C(C#N)=C/c5cccc(F)c5)CC[C@]4(C)[C@H]3CC[C@]12C
inhibition [1]: 64.2% | viability at 20 ug/ml [4]: 60.8%

SMILES: CC(=O)[C@H]1CC[C@H]2[C@@H]3CC=C4C[C@@H](OC(=O)NCCNC(=O)/C(C#N)=C/c5ccc(O)cc5)CC[C@]4(C)[C@H]3CC[C@]12C
inhibition [1]: 44.9%

SMILES: CC(=O)[C@H]1CC[C@H]2[C@@H]3CC=C4C[C@@H](OC(=O)NCCNC(=O)/C(C#N)=C/c5ccc(O)c(O)c5)CC[C@]4(C)[C@H]3CC[C@]12C
inhibition [1]: 59.3%

SMILES: COc1cc(/C=C(\C#N)C(=O)NCCNC(=O)O[C@H]2CC[C@@]3(C)C(=CC[C@H]4[C@@H]5CC[C@H](C(C)=O)[C@@]5(C)CC[C@@H]43)C2)ccc1O
inhibition [1]: 34.6%

IC50 [2]: 12.4 µM | IC50 [3]: > 50 µM | IC50 [5]: > 50 µM | IC50 [6]: > 50 µM | IC50 [7]: > 50 µM | IC50 [8]: > 50 µM
SMILES: CC(=O)[C@H]1CC[C@H]2[C@@H]3CC=C4C[C@@H](OC(=O)NCCNC(=O)CC#N)CC[C@]4(C)[C@H]3CC[C@]12C
inhibition [1]: 74.4% | viability at 20 ug/ml [4]: 87.9%

SMILES: CC(=O)[C@H]1CC[C@H]2[C@@H]3CC=C4C[C@@H](OC(=O)NCCNC(=O)/C(C#N)=C/c5ccc(C(C)C)cc5)CC[C@]4(C)[C@H]3CC[C@]12C
inhibition [1]: 2.1%

SMILES: CC(=O)[C@H]1CC[C@H]2[C@@H]3CC=C4C[C@@H](OC(=O)NCCNC(=O)/C(C#N)=C/c5ccc(N(C)C)cc5)CC[C@]4(C)[C@H]3CC[C@]12C
inhibition [1]: 1.2%

SMILES: CC(=O)[C@H]1CC[C@H]2[C@@H]3CC=C4C[C@@H](OC(=O)NCCNC(=O)/C(C#N)=C/c5ccc(F)cc5)CC[C@]4(C)[C@H]3CC[C@]12C
inhibition [1]: 43.1%

SMILES: CC(=O)[C@H]1CC[C@H]2[C@@H]3CC=C4C[C@@H](OC(=O)NCCNC(=O)/C(C#N)=C/c5ccccc5)CC[C@]4(C)[C@H]3CC[C@]12C
inhibition [1]: 46.7%

— ChEMBL document CHEMBL4043228, “Design and synthesis of pregnenolone/2-cyanoacryloyl conjugates with dual NF-κB inhibitory and anti-proliferative activities” (Bioorg Med Chem Lett, 2017)
